Experimental data as given in article PMC5808564 (ChemMedChem, 2017).
Values joined by “and” are separate entries in the source; they are usually repeats but may differ in a detail not shown here. Equal values may be shown once. Read-outs that look alike come from different tables or passages of the source.

How the values were obtained:
[1] = tested on: IMR-90 human cells; assay: Human cell line toxicity testing; format: cell-based
[2] = biological target: recombinant T. brucei hexokinase 1 (rTbHK1) (Trypanosoma brucei, UniProt Q38C42); assay: biochemical; format: biochemical
[3] = tested on: T. brucei bloodstream form (BSF) parasites (cell line 90-13, a 427 strain); assay: microbe, parasite or virus in culture; format: cell-based, Trypanosoma brucei; conditions: for % T. brucei BSF growth inhibition (10 μM): 10 μM compound; for % T. brucei BSF growth inhibition (10 μM) / inhibition at 10 µM: BLD = below level of detection; for T. brucei BSF potency (LD50 ± SEM): 3-day growth, n ≥ 3; for inhibition at 10 µM: Trypanosoma brucei, A-427, read-out: % T. brucei BSF growth inhibition (10 μM), 10 μM compound
[4] = biological target: T1, human HK 4 (human glucokinase, hGlk) (Homo sapiens, UniProt P35557); assay: Specificity assay against human glucokinase; format: biochemical; conditions: for % hGlk inhibition (10 μM): 10 μM compound, BLD = below level of detection; for inhibition at 10 µM: read-out: % hGlk inhibition (10 μM)
T1 sequence (P35557 1-465): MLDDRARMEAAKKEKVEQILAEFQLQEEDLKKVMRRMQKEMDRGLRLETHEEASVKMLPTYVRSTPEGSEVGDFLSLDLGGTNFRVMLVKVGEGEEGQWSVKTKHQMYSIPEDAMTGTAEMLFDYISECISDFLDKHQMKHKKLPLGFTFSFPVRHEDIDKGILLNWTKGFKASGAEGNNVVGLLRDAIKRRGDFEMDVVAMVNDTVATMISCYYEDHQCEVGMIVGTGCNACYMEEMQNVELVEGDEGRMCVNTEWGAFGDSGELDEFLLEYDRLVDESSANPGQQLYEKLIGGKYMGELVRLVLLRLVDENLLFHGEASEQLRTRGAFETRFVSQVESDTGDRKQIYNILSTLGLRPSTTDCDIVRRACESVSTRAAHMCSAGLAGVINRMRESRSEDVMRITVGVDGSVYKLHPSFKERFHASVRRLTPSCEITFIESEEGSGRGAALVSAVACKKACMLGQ
In short: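 Uses human hexokinase 4 (glucokinase; GenBank BC001890). Activity is read through a coupled reaction in which glucose-6-phosphate dehydrogenase converts the glucose-6-phosphate formed to 6-phosphogluconate. The coincident NADPH formation is followed at 340 nm.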

[5] = read-out: IMR90 toxicity (EC50), IMR-90 cells, 44-46 h
[6] = read-out: rTbHK1 potency (IC50 ± SEM), average of n ≥ 3 experiments
[7] = Homo sapiens, IMR-90, read-out: IMR90 toxicity (EC50)

Row | Compound | EC50 [1, 5] | aqueous solubility (PBS buffer, pH 7.4) | IC50 [2, 6] | activity on whole T. brucei BSF parasites (in words) [3] | % hGlk inhibition (10 μM) [4] | % T. brucei BSF growth inhibition (10 μM) [3] | T. brucei BSF potency (LD50 ± SEM) [3] | EC50 [1, 7] | inhibition at 10 µM [4] | IC50 [2] | inhibition at 10 µM [3] | rTbHK1 enzymatic potency (in words) [2]
1 | 4-methoxybenzamidochlorobenzoic acid [Compound 1] | > 25 µM | > 274.3 μM | 9.1 µM | no appreciable activity | – | – | – | – | – | – | – | –
2 | CC(C)(C)c1ccc(C(=O)Nc2cc(Cl)c(-n3cccc3)cc2C(=O)O)cc1 [Compound 4aa] | > 25 µM | – | 3 ± 0.2 µM | – | 15.8 ± 3.0% | 73.6 ± 1.0% | 6.9 ± 2.1 µM | – | – | – | – | –
3 | CC(C)(C)c1ccc(C(=O)Nc2cc(Cl)c(-c3ccc[nH]3)cc2C(=O)O)cc1 [Compound 4bb] | – | – | – | – | – | – | – | > 25 µM | 6.1 ± 0.1% | 0.5 ± 0.05 µM | 57 ± 7.1% | –
4 | Cc1cc(C(=O)O)c(NC(=O)c2ccc(C(C)(C)C)cc2)cc1Cl [Compound 4c, 2-(4-tert-Butylbenzamido)-4-chloro-5-methylbenzoic acid] | – | – | – | – | – | – | – | > 25 µM | 12.5 ± 4.8% | 2.7 ± 0.18 µM | 97.5 ± 0.6% | –
5 | CC(C)(C)c1ccc(C(=O)Nc2cc(Cl)c(-n3cccn3)cc2C(=O)O)cc1 [Compound 4cc] | > 25 µM | – | 2.8 ± 0.2 µM | – | 8.7 ± 4.4% | 22.5 ± 12.3% | > 10.0 µM | – | – | – | – | –
6 | CCc1cc(C(=O)O)c(NC(=O)c2ccc(C(C)(C)C)cc2)cc1Cl [Compound 4d, 2-(4-tert-Butylbenzamido)-4-chloro-5-ethylbenzoic acid] | – | – | – | – | – | BLD | – | > 25 µM | 0.7 ± 1.4% | 7.4 ± 0.15 µM | – | –
7 | CC(C)(C)c1ccc(C(=O)Nc2cc(Cl)c(-n3ccnc3)cc2C(=O)O)cc1 [Compound 4dd] | > 25 µM | – | > 10 µM | – | 1.7 ± 3.2% | 16.4 ± 13.3% | – | – | – | – | – | –
8 | CC(C)(C)c1ccc(C(=O)Nc2cc(Cl)c(C3CC3)cc2C(=O)O)cc1 [Compound 4e] | > 25 µM | – | 6.7 ± 0.38 µM | – | BLD | 43.4 ± 16.8% | – | – | – | – | – | –
9 | CC(C)(C)c1ccc(C(=O)Nc2cc(Cl)c(-c3nnn[nH]3)cc2C(=O)O)cc1 [Compound 4ee] | – | – | – | – | – | BLD | – | > 25 µM | 1.6 ± 0.5% | 0.14 ± 0.002 µM | – | –
10 | Cn1nnc(-c2cc(C(=O)O)c(NC(=O)c3ccc(C(C)(C)C)cc3)cc2Cl)n1 [Compound 4ff] | > 25 µM | – | > 10 µM | failed to inhibit BSF parasite growth | 14.0 ± 4.1% | BLD | – | – | – | – | – | lacked enzymatic potency
11 | Cc1ccc(-c2cc(C(=O)O)c(NC(=O)c3ccc(C(C)(C)C)cc3)cc2Cl)cc1 [Compound 4g] | > 25 µM | – | 2.78 ± 0.03 µM | – | 15.7 ± 3.0% | 81.4 ± 5.6% | 3.2 ± 1.6 µM | – | – | – | – | –
12 | Cc1ccccc1-c1cc(C(=O)O)c(NC(=O)c2ccc(C(C)(C)C)cc2)cc1Cl [Compound 4h] | > 25 µM | – | – | – | 16.6 ± 2.3% | 65.2 ± 0.2% | – | – | – | – | – | –
13 | COc1ccc(-c2cc(C(=O)O)c(NC(=O)c3ccc(C(C)(C)C)cc3)cc2Cl)cc1 [Compound 4i] | > 25 µM | – | 1.72 ± 0.09 µM | – | 22.2 ± 1.6% | 82.5 ± 7.1% | 3.1 ± 0.2 µM | – | – | – | – | –
14 | COc1cccc(-c2cc(C(=O)O)c(NC(=O)c3ccc(C(C)(C)C)cc3)cc2Cl)c1 [Compound 4j] | > 25 µM | – | 0.88 ± 0.01 µM | – | 13.8 ± 1.9% | 92.2 ± 2.9% | 1.5 µM and 1.5 ± 0.3 µM | – | – | – | – | –
15 | COc1ccccc1-c1cc(C(=O)O)c(NC(=O)c2ccc(C(C)(C)C)cc2)cc1Cl [Compound 4k] | > 25 µM | – | 4.6 ± 0.32 µM | – | 18.8 ± 2.4% | 90.7 ± 0.9% | 2.0 ± 0.2 µM | – | – | – | – | –
16 | CN(C)c1ccc(-c2cc(C(=O)O)c(NC(=O)c3ccc(C(C)(C)C)cc3)cc2Cl)cc1 [Compound 4l] | > 25 µM | – | > 10 µM | – | 27.8 ± 1.7% | 58.0 ± 4.0% | 6.0 ± 0.2 µM | – | – | – | – | –
17 | CN(C)c1cccc(-c2cc(C(=O)O)c(NC(=O)c3ccc(C(C)(C)C)cc3)cc2Cl)c1 [Compound 4m] | – | – | – | – | – | – | – | > 25 µM | 43.7 ± 4.1% | 4 ± 0.32 µM | 82.8 ± 0.2% | –
18 | CC(C)(C)c1ccc(C(=O)Nc2cc(Cl)c(-c3ccc(F)cc3)cc2C(=O)O)cc1 [Compound 4n] | > 25 µM | – | 2.44 ± 0.08 µM | – | 15.1 ± 2.6% | 76.7 ± 10.4% | 3.1 ± 0.7 µM | – | – | – | – | –
19 | CC(C)(C)c1ccc(C(=O)Nc2cc(Cl)c(-c3cccc(F)c3)cc2C(=O)O)cc1 [Compound 4o] | > 25 µM | – | 4.6 ± 0.32 µM | – | 16.1 ± 8.7% | 93.7 ± 2.6% | 1.8 ± 0.3 µM | – | – | – | – | –
20 | CC(C)(C)c1ccc(C(=O)Nc2cc(Cl)c(-c3ccccc3F)cc2C(=O)O)cc1 [Compound 4p] | > 25 µM | – | 2.08 ± 0.07 µM | – | 24.5 ± 2.5% | 92.8 ± 2.0% | 5.2 ± 0.9 µM | – | – | – | – | –
21 | CC(C)(C)c1ccc(C(=O)Nc2cc(Cl)c(-c3cccc(Cl)c3)cc2C(=O)O)cc1 [Compound 4q] | – | – | – | – | – | – | – | > 25 µM | 30.9 ± 3.5% | 2.7 ± 0.05 µM | 90.7 ± 1.8% | –
22 | CC(C)(C)c1ccc(C(=O)Nc2cc(Cl)c(-c3ccc(C(=O)O)cc3)cc2C(=O)O)cc1 [Compound 4r] | > 25 µM | – | 3.5 ± 0.33 µM | – | 3.5 ± 7.1% | 51.0 ± 14.3% | – | – | – | – | – | –
23 | CC(C)(C)c1ccc(C(=O)Nc2cc(Cl)c(-c3ccncc3)cc2C(=O)O)cc1 [Compound 4s] | > 25 µM | – | > 10 µM | – | 15.1 ± 3.2% | 99.7 ± 1.4% | 3.5 ± 0.6 µM | – | – | – | – | –
24 | CC(C)(C)c1ccc(C(=O)Nc2cc(Cl)c(-c3cccnc3)cc2C(=O)O)cc1 [Compound 4t] | > 25 µM | – | – | – | 16.7 ± 1.2% | 57.7 ± 14.2% | – | – | – | – | – | –
25 | CC(C)(C)c1ccc(C(=O)Nc2cc(Cl)c(-c3cccs3)cc2C(=O)O)cc1 [Compound 4u] | – | – | – | – | – | – | – | > 25 µM | 12.5 ± 1.3% | 0.47 ± 0.15 µM | 69.1 ± 5.8% | –
26 | CC(C)(C)c1ccc(C(=O)Nc2cc(Cl)c(-c3ccsc3)cc2C(=O)O)cc1 [Compound 4v] | – | – | – | – | – | – | – | > 25 µM | 24.8 ± 1% | 0.33 ± 0.03 µM | 68.5 ± 2.1% | –
27 | CC(C)(C)c1ccc(C(=O)Nc2cc(Cl)c(-c3ccco3)cc2C(=O)O)cc1 [Compound 4w] | – | – | – | – | – | – | – | > 25 µM | 10.4 ± 2.1% | 0.42 ± 0.02 µM | 59 ± 8.2% | –
28 | CC(C)(C)c1ccc(C(=O)Nc2cc(Cl)c(-c3ccoc3)cc2C(=O)O)cc1 [Compound 4x] | > 25 µM | – | 0.51 ± 0.06 µM | – | 3.1 ± 2.8% | 73.7 ± 3.7% | 4.2 ± 0.4 µM | – | – | – | – | –
29 | CC(C)(C)c1ccc(C(=O)Nc2cc(Cl)c(-c3ccc4c(c3)OCCO4)cc2C(=O)O)cc1 [Compound 4y] | – | – | – | – | – | – | – | > 25 µM | 26.6 ± 0.4% | 0.6 ± 0.09 µM | 98 ± 1.2% | –
30 | CC(C)(C)c1ccc(C(=O)Nc2cc(Cl)c(-c3ccc4c(c3)OCO4)cc2C(=O)O)cc1 [Compound 4z] | > 25 µM | – | 3.9 ± 0.1 µM | – | 23.9 ± 2.5% | 89.8 ± 1.1% | 3.0 ± 0.3 µM | – | – | – | – | –
